These results are taken from PubChem BioAssay.

The nature of test [1]: inhibitors of TNFa-induced NFkB p65 translocation, primary screen, imaging, HUVEC, MLSMR starter and 10KST1 sets (AID 438;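 active = inhibition above 20% together with a positive visual image hit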;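 note: compound added about 3h40 before a 20 min TNFalpha stimulation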;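 for inhibition: signal is the nuclear over cytoplasmic p65 intensity ratio per well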). As to conditions: HUVEC TNFa-induced p65 nuclear translocation; cell count: measured here: nuclei count (cytotoxicity indicator), at 2.08 µM; inhibition: at 2 µM, stronger effect = higher value, 0% TNFa-plus-vehicle, 100% no-TNFa wells.
The nature of test [2]: endothelial E-selectin expression blockers – imaging, HUVEC, immunofluorescence, MLSMR starter and 10KST1 sets, primary screen (AID 487;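 active = visually confirmed hit in the image check and inhibition above 20%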;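 for inhibition: signal is fraction of cell area covered by stained E-selectin grains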;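 for nuclei count: 100% = median nuclei count of all wells on the same plate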). Particulars: HUVEC TNFalpha-induced E-selectin immunofluorescence imaging, at 2 µM; inhibition: stronger effect = higher value; nuclei count: measured here: cell number, toxicity.
The nature of test [3]: Primary imaging screen for DUSP6 inhibitors that restore phospho-Erk in transfected HeLa cells, chemical complementation (AID 609).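 For inhibition: phospho-Erk level distribution per well compared with pooled transfected vehicle control wells.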 Particulars: HeLa MKP-3 transfected, phospho-Erk imaging KS statistic, at 10 µM, cells stimulated with TPA for 15 min.
The target of test [4] is Dual specificity protein phosphatase 6 (Homo sapiens) (UniProt Q16828). The test is described as above. Particulars: HeLa MKP-3 transfected, phospho-Erk imaging KS statistic; at 10 µM; stronger effect = higher value; cells stimulated with TPA for 15 min.
Sequence of Dual specificity protein phosphatase 6 (Homo sapiens) (Q16828 whole entry, looked up): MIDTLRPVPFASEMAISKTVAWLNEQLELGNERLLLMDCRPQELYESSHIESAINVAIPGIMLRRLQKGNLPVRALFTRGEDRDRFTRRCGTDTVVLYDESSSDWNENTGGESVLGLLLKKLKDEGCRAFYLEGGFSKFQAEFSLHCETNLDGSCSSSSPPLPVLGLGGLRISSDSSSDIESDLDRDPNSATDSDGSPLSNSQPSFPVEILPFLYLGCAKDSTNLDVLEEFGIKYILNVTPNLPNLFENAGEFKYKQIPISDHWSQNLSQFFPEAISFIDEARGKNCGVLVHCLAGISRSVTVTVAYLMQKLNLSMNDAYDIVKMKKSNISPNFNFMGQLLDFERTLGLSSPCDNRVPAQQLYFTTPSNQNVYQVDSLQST
For test [5], the target named is Voltage-gated potassium channel subunit beta-2 (Rattus norvegicus) (UniProt P62483). Put plainly: inhibitors of rat Kvbeta2 reductase activity – biochemical, NADPH fluorescence, primary screen (AID 622;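 active = fluorescence slope higher than the sample average by over 3 SD, cut at about -0.22 in these data, passing the limit was not always enough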;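 note: slope of raw intensity against log time taken from 70 to 1610 s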). As to conditions: recombinant KvBeta, 4-cyanobenzaldehyde reduction, at 10 µM, stronger effect = higher value.
Sequence of Voltage-gated potassium channel subunit beta-2 (Rattus norvegicus) (P62483 whole entry, looked up): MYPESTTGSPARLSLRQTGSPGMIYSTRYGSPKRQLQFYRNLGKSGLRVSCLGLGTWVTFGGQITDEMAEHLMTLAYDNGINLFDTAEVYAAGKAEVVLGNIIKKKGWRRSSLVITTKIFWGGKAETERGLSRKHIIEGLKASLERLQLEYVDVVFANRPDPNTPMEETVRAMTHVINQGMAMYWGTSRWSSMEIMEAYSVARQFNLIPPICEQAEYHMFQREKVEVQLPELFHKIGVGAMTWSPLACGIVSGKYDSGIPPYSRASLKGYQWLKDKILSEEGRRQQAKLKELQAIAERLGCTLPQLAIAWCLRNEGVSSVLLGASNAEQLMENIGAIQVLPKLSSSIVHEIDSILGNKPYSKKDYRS
The target is the same in test [6]. Put plainly: enhancers of rat Kvbeta2 NADPH turnover – biochemical, NADPH fluorescence, primary screen (AID 623;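 active = NADPH fluorescence slope more negative than the mean of all samples by about 3 SD, 99.7% confidence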;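 note: fluorescence intensity change per second fitted from 20 to 320 s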). Particulars: Recombinant KvBeta, NADPH fluorescence decrease slope, 10 min; at 10 µM; stronger effect = lower value.
Test [7] addresses Alpha-2C adrenergic receptor (Homo sapiens) (UniProt P18825). The test is described as follows: compounds altering alpha2C-coupled GIRK flux – cell-based, HEK293 alpha2C/GIRK1/2, thallium flux, primary screen (AID 624;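 active = fluorescence slope after compound addition differing from the mean of all screened samples at 99.7% confidence, in either direction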;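 note: slope of fluorescence ratio to pre-addition baseline per second over 15 to 24 s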). Particulars: thallium flux BTC fluorescence, at 10 µM, actives lie on both sides.
Test [8] in a line: inhibitors of larval lipid processing in zebrafish, primary screen, whole organism, PED6 fluorescence, gall bladder and intestine (AID 686;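 active = a full or partial loss of lipid-probe fluorescence in the fish gall bladder, intestine or both, judged by eye; inactive = no fluorescence loss, or compound toxic to the fish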;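 note: larvae 5 to 7 days old with five fish per well; signal comes from phospholipase A2 cleavage of quenched PED6 carried via bile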). As to conditions: Zebrafish larvae PED6 lipid processing, fluorescence scoring; screened at 20 µM (by protocol). In a few lines:
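Incubation: overnight exposure of larvae to compound plus PED6 / Test system: live zebrafish larvae aged 5-7 days, whole organism / Amount: 5 larvae per well / Read-out basis: visual per-well fluorescence inhibition score / Signal: visual fluorescence microscopy scoring of gall bladder, gut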

Test [9] in a line: loss of swimming-algae plug formation – whole organism, Chlamydomonas reinhardtii, WT vs cilia-less mutant, absorbance, 96-well, primary screen (AID 463189;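 active = inhibition at or above 50% relative to wild type and mutant plate controls; inactive = inhibition below 50%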;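 note: 0% = wild type cc124 cells in DMSO and 100% = ciliumless bld1 mutant cells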). As to conditions: Chlamydomonas reinhardtii gravitaxis, OD600 absorbance, 2 days; at 10 µM; stronger effect = higher value.
[10] abbreviates: measured here: cell density z-score.
[11] abbreviates: measured here: nuclear c-Myc green intensity z-score.
Setting [12] is: measured here: nuclear pErk red intensity z-score, stronger effect = higher value.

Activity calls are given as the source filed them.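 Rule for the calls, unless noted: active = compounds giving at least 50% inhibition in the cell-based MKP-3 phosphatase rescue imaging test; inactive = the rest.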

Sequence of Alpha-2C adrenergic receptor (Homo sapiens) (P18825 whole entry, looked up): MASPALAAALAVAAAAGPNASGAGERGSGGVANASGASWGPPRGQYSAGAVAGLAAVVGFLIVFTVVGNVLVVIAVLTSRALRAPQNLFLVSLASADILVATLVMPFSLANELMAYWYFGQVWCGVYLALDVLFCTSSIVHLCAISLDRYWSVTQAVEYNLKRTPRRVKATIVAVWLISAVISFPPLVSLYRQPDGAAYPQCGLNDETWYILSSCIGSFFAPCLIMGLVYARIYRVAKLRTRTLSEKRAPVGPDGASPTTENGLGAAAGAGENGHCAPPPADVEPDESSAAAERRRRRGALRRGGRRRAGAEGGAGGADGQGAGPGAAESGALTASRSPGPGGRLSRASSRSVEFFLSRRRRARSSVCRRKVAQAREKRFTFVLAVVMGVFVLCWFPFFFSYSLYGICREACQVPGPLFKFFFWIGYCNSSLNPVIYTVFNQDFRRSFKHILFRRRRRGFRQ

In the case of `Cn1c(=O)n(CCc2ccccc2)c(=O)c2c1ncn2Cc1ccccc1`, the cell count in test [1] was 505. In addition, the inhibition in test [1] is -1.6% (inactive); in test [2] it was 42.5% (inactive); in test [4], -6.48% (inactive); in [9] it was -10.3% (inactive). In [2], this compound showed a nuclei count of 115%. Further, the z-score is -0.468 in test [3] (setting [10]), 1.76 in [3] (setting [11]) and -0.503 in [3] (setting [12]). Besides, in [5], the fluorescence slope is -0.508 (inactive). Besides, the NADPH fluorescence slope in [6] is -0.000139 (inactive). The slope in test [7] is 0.00833 (inactive). In [8], the call was inactive.

Take `CCOc1nc(SCCOc2ccc(C)cc2)nc(N(C)C)n1`: the cell count in test [1] was found to be 346. Moreover, the inhibition was -10.2% (inactive) in test [1], -115% (inactive) in [2], 22.8% (inactive) in test [4] and 30.3% (inactive) in test [9]. This compound also had a nuclei count in [2] of 91.5%. Besides, the figures for the z-score in test [3] (setting [10]), in test [3] (setting [11]) and in test [3] (setting [12]) were 2.72, -0.00429 and -0.85, respectively. In test [5], the fluorescence slope was -0.474 (inactive). Also, the NADPH fluorescence slope in [6] is 3.1e-05 (inactive). Also, in test [7], the slope was 0.0074 (inactive). For the same compound, in test [8], the call was inactive.

Turning to `COc1ccc(C2N3CC4(C)CN2CC(C)(C3)C4O)cc1OC` (centres undefined), the cell count in test [1] was 348. The inhibition in test [1] was -20.6% (inactive); in [2], -105% (inactive); in [4] it was -5.26% (inactive); in test [9], 37% (inactive). In addition, the nuclei count in test [2] was found to be 122%. In addition, the values for the z-score in [3] (setting [10]), in [3] (setting [11]) and in [3] (setting [12]) were 0.441, -1.49 and -0.949, respectively. Besides, the fluorescence slope in [5] was -0.473 (inactive). Besides, the NADPH fluorescence slope in test [6] was -7.1e-05 (inactive). The slope in test [7] was 0.00557 (inactive). Moreover, the outcome in [8] was inactive.

As for `N/C(=N\c1nc2ccccc2o1)NC(=O)c1ccccc1NC(=O)c1ccccc1`, the cell count in test [1] worked out at 614. Further, the inhibition in test [1] is 5.2% (inactive); in [2] it was -20.4% (inactive); in [4], 2.46% (inactive); in [9] it was 9.27% (inactive). Besides, in [2], the nuclei count was determined as 160%. The z-score in test [3] (setting [10]) is 1.3; in test [3] (setting [11]), -0.342; in test [3] (setting [12]), -0.375. In addition, the fluorescence slope in [5] is -0.361 (inactive). Besides, the NADPH fluorescence slope in [6] is -2e-05 (inactive). Further, the slope in test [7] was 0.0114 (inactive). In addition, the compound was called inactive in test [8].

For the compound `COC(=O)c1cc(Br)c(=O)n(Cc2ccc3c(c2)OCO3)c1`, the cell count in test [1] is 533. Further, the inhibition in [1] was 2.2% (inactive); in [2] it was -141% (inactive); in test [4], -14% (inactive); in [9], 110% (active). Moreover, the nuclei count in test [2] was 135%. In addition, the z-score came out at 0.138 in test [3] (setting [10]), 0.394 in [3] (setting [11]) and 1.32 in [3] (setting [12]). In addition, the fluorescence slope in test [5] is -0.501 (inactive). The NADPH fluorescence slope in test [6] was -4.4e-05 (inactive). In addition, in test [7], the slope was 0.00422 (inactive). For the same compound, the outcome in [8] was inactive.

`Cc1cc(C)c2nc(SCCC#N)nc(C)c2c1`: in [1], the cell count was determined as 635. The inhibition in [1] was -4.4% (inactive); in test [2], 9.3% (inactive); in test [4], -2.91% (inactive); in test [9] it was 4.11% (inactive). The nuclei count in [2] worked out at 157%. The z-score in [3] (setting [10]) is 0.288; in test [3] (setting [11]) it was -0.415; in test [3] (setting [12]), 1. In addition, the fluorescence slope in [5] was -0.508 (inactive). Also, the NADPH fluorescence slope in test [6] was -6.6e-05 (inactive). Further, in [7], the slope is 0.00476 (inactive). For the same compound, in test [8], the call was inactive.

As for `O=c1/c(=C\c2cccn2-c2ccccc2)sc2nc3ccccc3n12`, in [1], the cell count came out at 640. The inhibition in [1] was -5.8% (inactive); in test [2], -42.1% (inactive); in test [4], 3.56% (inactive); in test [9], 9.26% (inactive). In test [2], the nuclei count is 99.1%. In addition, the z-score is -0.282 in [3] (setting [10]), 0.665 in test [3] (setting [11]) and 0.128 in test [3] (setting [12]). Moreover, the fluorescence slope in test [5] is -0.181 (inactive). Moreover, the NADPH fluorescence slope in [6] is 8.6e-06 (inactive). Also, the slope in test [7] was 0.00666 (inactive). Further, in test [8], the result was inactive.

Regarding `O=C(c1ccc(F)cc1)N1CCC(N2CCCCCC2)CC1`, the cell count in test [1] was determined as 392. Moreover, the inhibition in test [1] is -0.5% (inactive); in test [2] it was -100% (inactive); in test [4], 15.1% (inactive); in test [9], 43.9% (inactive). For the same compound, the nuclei count in [2] came out at 138%. The z-score in test [3] (setting [10]) was -0.0132; in test [3] (setting [11]), 0.516; in [3] (setting [12]), -0.618. In addition, in test [5], the fluorescence slope was -0.395 (inactive). Further, the NADPH fluorescence slope in test [6] was -7.7e-06 (inactive). The slope in test [7] was 0.00694 (inactive). For the same compound, the outcome in [8] was inactive.
